Laboratory results: ChEMBL document CHEMBL1649446, “Comparative antipneumococcal activities of sulopenem and other drugs” (2009)
Values after ≈ are worked out from the molar mass of the structure shown.

Legend:
Format in all cases: functional
Streptococcus pneumoniae [1] = assay: Antimicrobial activity against Streptococcus pneumoniae 1 by time-kill analysis
Procedure, shortened: (§1)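 Time-kill in cation-adjusted Mueller-Hinton broth with 5% lysed horse blood; inocula 5 × 105 to 5 × 10^6 CFU/ml; drugs at MIC, 2× and 4× MIC; 35°C shaking water bath; viable counts at 0, 3, 6, 12 and 24 h. Bactericidal if ≥3 log10 CFU/ml (99.9%) reduction from original inoculum; 90% and 99% killing also scored.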

Streptococcus pneumoniae [2] = assay: Antimicrobial activity against Streptococcus pneumoniae 5 by time-kill analysis; procedure, shortened: as §1
Streptococcus pneumoniae [3] = assay: Antimicrobial activity against Streptococcus pneumoniae isolate 1147 by agar dilution method
Procedure, shortened: (§2)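 Agar dilution MIC on Mueller-Hinton agar with 5% sheep blood, inocula 10^4 CFU/spot; amoxicillin-clavulanate combined 1:2; S. pneumoniae ATCC 49619 quality control each run.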

Streptococcus pneumoniae [4] = assay: Antimicrobial activity against Streptococcus pneumoniae isolate 3455 by agar dilution method
Streptococcus pneumoniae [5] = assay: Antimicrobial activity against Streptococcus pneumoniae isolate 2880 by agar dilution method; procedure, shortened: as §2
Streptococcus pneumoniae [6] = assay: Antimicrobial activity against Streptococcus pneumoniae 9 by time-kill analysis; procedure, shortened: as §1
Streptococcus pneumoniae [7] = assay: Antimicrobial activity against Streptococcus pneumoniae isolate 1424 by agar dilution method; procedure, shortened: as §2
Streptococcus pneumoniae [8] = assay: Antimicrobial activity against Streptococcus pneumoniae isolate 1055 by agar dilution method
Streptococcus pneumoniae [9] = assay: Antimicrobial activity against Streptococcus pneumoniae isolate 1146 by agar dilution method; procedure, shortened: as §2
Streptococcus pneumoniae [10] = assay: Antimicrobial activity against Streptococcus pneumoniae 3 by time-kill analysis
Procedure, shortened: as §1, with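 “12,” for “12 and”, “=” for “if”, “drop” for “reduction”, “90%/99%/99.9%” for “90% and 99%”, “scored per strain.” for “also scored.”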

Streptococcus pneumoniae [11] = assay: Antimicrobial activity against Streptococcus pneumoniae isolate 3346 by agar dilution method
Streptococcus pneumoniae [12] = assay: Antimicrobial activity against Streptococcus pneumoniae 7 by time-kill analysis
Procedure, shortened: as §1, with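 “12,” for “12 and”, “=” for “if”, “drop” for “reduction”, “90%/99%/99.9%” for “90% and 99%”, “scored per strain.” for “also scored.”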

Streptococcus pneumoniae [13] = assay: Antimicrobial activity against Streptococcus pneumoniae isolate 2688 by agar dilution method; procedure, shortened: as §2
Streptococcus pneumoniae [14] = assay: Antimicrobial activity against Streptococcus pneumoniae isolate 37 by agar dilution method; procedure, shortened: as §2
Streptococcus pneumoniae [15] = assay: Antimicrobial activity against Streptococcus pneumoniae 6 by time-kill analysis
Procedure, shortened: as §1, with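 “12,” for “12 and”, “=” for “if”, “drop” for “reduction”, “90%/99%/99.9%” for “90% and 99%”, “scored per strain.” for “also scored.”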

Streptococcus pneumoniae [16] = assay: Antimicrobial activity against Streptococcus pneumoniae isolate 3282 by agar dilution method
Streptococcus pneumoniae [17] = assay: Antimicrobial activity against Streptococcus pneumoniae isolate 3791 by agar dilution method; procedure, shortened: as §2
Streptococcus pneumoniae [18] = assay: Antimicrobial activity against Streptococcus pneumoniae isolate 3374 by agar dilution method; procedure, shortened: as §2
Streptococcus pneumoniae [19] = assay: Antimicrobial activity against Streptococcus pneumoniae 8 by time-kill analysis
Procedure, shortened: as §1, with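 “12,” for “12 and”, “=” for “if”, “drop” for “reduction”, “90%/99%/99.9%” for “90% and 99%”, “scored per strain.” for “also scored.”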

Streptococcus pneumoniae [20] = assay: Antimicrobial activity against Streptococcus pneumoniae isolate 2686 by agar dilution method; procedure, shortened: as §2
Streptococcus pneumoniae [21] = assay: Antimicrobial activity against Streptococcus pneumoniae isolate 2874 by agar dilution method; procedure, shortened: as §2
Streptococcus pneumoniae [22] = assay: Antimicrobial activity against Streptococcus pneumoniae isolate 4747 by agar dilution method; procedure, shortened: as §2
Streptococcus pneumoniae [23] = assay: Antimicrobial activity against Streptococcus pneumoniae isolate 1564 by agar dilution method
Streptococcus pneumoniae [24] = assay: Antimicrobial activity against Streptococcus pneumoniae isolate 1384 by agar dilution method; procedure, shortened: as §2
Streptococcus pneumoniae [25] = assay: Antimicrobial activity against Streptococcus pneumoniae isolate 4755 by agar dilution method; procedure, shortened: as §2
Streptococcus pneumoniae [26] = assay: Antimicrobial activity against Streptococcus pneumoniae isolate 2617 by agar dilution method; procedure, shortened: as §2
Streptococcus pneumoniae [27] = assay: Antimicrobial activity against penicillin-intermediate Streptococcus pneumoniae by agar dilution method
Streptococcus pneumoniae [28] = assay: Antimicrobial activity against Streptococcus pneumoniae 2 by time-kill analysis
Procedure, shortened: as §1, with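 “12,” for “12 and”, “=” for “if”, “drop” for “reduction”, “90%/99%/99.9%” for “90% and 99%”, “scored per strain.” for “also scored.”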

Streptococcus pneumoniae [29] = assay: Antimicrobial activity against Streptococcus pneumoniae isolate 1397 by agar dilution method; procedure, shortened: as §2
Streptococcus pneumoniae [30] = assay: Antimicrobial activity against Streptococcus pneumoniae 11 by time-kill analysis
Procedure, shortened: as §1, with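 “12,” for “12 and”, “=” for “if”, “drop” for “reduction”, “90%/99%/99.9%” for “90% and 99%”, “scored per strain.” for “also scored.”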

Streptococcus pneumoniae [31] = assay: Antimicrobial activity against Streptococcus pneumoniae isolate 3263 by agar dilution method
Streptococcus pneumoniae [32] = assay: Antimicrobial activity against Streptococcus pneumoniae 10 by time-kill analysis
Procedure, shortened: as §1, with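 “12,” for “12 and”, “=” for “if”, “drop” for “reduction”, “90%/99%/99.9%” for “90% and 99%”, “scored per strain.” for “also scored.”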

Streptococcus pneumoniae [33] = assay: Antimicrobial activity against Streptococcus pneumoniae isolate 3458 by agar dilution method
Streptococcus pneumoniae [34] = assay: Antimicrobial activity against Streptococcus pneumoniae isolate 3587 by agar dilution method
Streptococcus pneumoniae [35] = assay: Antimicrobial activity against Streptococcus pneumoniae 4 by time-kill analysis
Procedure, shortened: as §1, with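 “12,” for “12 and”, “=” for “if”, “drop” for “reduction”, “90%/99%/99.9%” for “90% and 99%”, “scored per strain.” for “also scored.”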

Streptococcus pneumoniae [36] = assay: Antimicrobial activity against penicillin-susceptible Streptococcus pneumoniae by agar dilution method
Streptococcus pneumoniae [37] = assay: Antimicrobial activity against Streptococcus pneumoniae isolate 24 by agar dilution method
Streptococcus pneumoniae [38] = assay: Antimicrobial activity against penicillin-resistant Streptococcus pneumoniae by agar dilution method; procedure, shortened: as §2
Streptococcus pneumoniae [39] = assay: Antimicrobial activity against Streptococcus pneumoniae isolate 3275 by agar dilution method; procedure, shortened: as §2
Streptococcus pneumoniae [40] = assay: Antimicrobial activity against Streptococcus pneumoniae isolate 3260 by agar dilution method
Streptococcus pneumoniae [41] = assay: Antimicrobial activity against Streptococcus pneumoniae isolate 3481 by agar dilution method; procedure, shortened: as §2
Streptococcus pneumoniae [42] = assay: Antimicrobial activity against Streptococcus pneumoniae 19A by agar dilution method; procedure, shortened: as §2
Streptococcus pneumoniae [43] = assay: Antimicrobial activity against Streptococcus pneumoniae 12 by time-kill analysis
Procedure, shortened: as §1, with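 “12,” for “12 and”, “=” for “if”, “drop” for “reduction”, “90%/99%/99.9%” for “90% and 99%”, “scored per strain.” for “also scored.”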

Streptococcus pneumoniae [44] = assay: Antimicrobial activity against Streptococcus pneumoniae isolate 1394 by agar dilution method
Streptococcus pneumoniae [45] = assay: Antimicrobial activity against Streptococcus pneumoniae isolate 33 by agar dilution method; procedure, shortened: as §2
Streptococcus pneumoniae [46] = assay: Antimicrobial activity against Streptococcus pneumoniae isolate 3412 by agar dilution method; procedure, shortened: as §2
Streptococcus pneumoniae [47] = assay: Antimicrobial activity against Streptococcus pneumoniae isolate 3681 by agar dilution method; procedure, shortened: as §2

C[C@@H](O)[C@H]1C(=O)N2C(C(=O)O)=C(SCCNC=N)C[C@H]12 [IMIPENEM ANHYDROUS]
MIC (Streptococcus pneumoniae [1]): 0.004 µg/mL (≈ 0.0134 µM)
MIC (Streptococcus pneumoniae [2]): 0.5 µg/mL (≈ 1.67 µM)
MIC (Streptococcus pneumoniae [3]): 0.5 µg/mL (≈ 1.67 µM)
MIC (Streptococcus pneumoniae [4]): 0.5 µg/mL (≈ 1.67 µM)
MIC (Streptococcus pneumoniae [5]): 0.25 µg/mL (≈ 0.835 µM)
MIC (Streptococcus pneumoniae [6]): 0.03 µg/mL (≈ 0.1 µM)
MIC (Streptococcus pneumoniae [7]): 0.25 µg/mL (≈ 0.835 µM)
MIC (Streptococcus pneumoniae [8]): 0.25 µg/mL (≈ 0.835 µM)
MIC (Streptococcus pneumoniae [9]): 0.5 µg/mL (≈ 1.67 µM)
MIC (Streptococcus pneumoniae [10]): 0.06 µg/mL (≈ 0.2 µM)
MIC (Streptococcus pneumoniae [11]): 0.25 µg/mL (≈ 0.835 µM)
MIC (Streptococcus pneumoniae [12]): 0.5 µg/mL (≈ 1.67 µM)
MIC (Streptococcus pneumoniae [13]): 0.25 µg/mL (≈ 0.835 µM)
MIC (Streptococcus pneumoniae [14]): 0.25 µg/mL (≈ 0.835 µM)
MIC (Streptococcus pneumoniae [15]): 0.03 µg/mL (≈ 0.1 µM)
MIC (Streptococcus pneumoniae [16]): 0.125 µg/mL (≈ 0.418 µM)
MIC (Streptococcus pneumoniae [17]): 0.125 µg/mL (≈ 0.418 µM)
MIC (Streptococcus pneumoniae [18]): 0.125 µg/mL (≈ 0.418 µM)
MIC (Streptococcus pneumoniae [19]): 0.25 µg/mL (≈ 0.835 µM)
MIC (Streptococcus pneumoniae [20]): 0.25 µg/mL (≈ 0.835 µM)
MIC (Streptococcus pneumoniae [21]): 0.25 µg/mL (≈ 0.835 µM)
MIC (Streptococcus pneumoniae [22]): 0.125 µg/mL (≈ 0.418 µM)
MIC (Streptococcus pneumoniae [23]): 0.125 µg/mL (≈ 0.418 µM)
MIC (Streptococcus pneumoniae [24]): 0.125 µg/mL (≈ 0.418 µM)
MIC (Streptococcus pneumoniae [25]): 0.125 µg/mL (≈ 0.418 µM)
MIC (Streptococcus pneumoniae [26]): 0.125 µg/mL (≈ 0.418 µM)
MIC50 (Streptococcus pneumoniae [27]): 0.03 µg/mL (≈ 0.1 µM)
MIC90 (Streptococcus pneumoniae [27]): 0.125 µg/mL (≈ 0.418 µM)
MIC (Streptococcus pneumoniae [28]): 0.004 µg/mL (≈ 0.0134 µM)
MIC (Streptococcus pneumoniae [29]): 0.25 µg/mL (≈ 0.835 µM)
MIC (Streptococcus pneumoniae [30]): 0.25 µg/mL (≈ 0.835 µM)
MIC (Streptococcus pneumoniae [31]): 0.06 µg/mL (≈ 0.2 µM)
MIC (Streptococcus pneumoniae [32]): 0.03 µg/mL (≈ 0.1 µM)
MIC (Streptococcus pneumoniae [33]): 0.5 µg/mL (≈ 1.67 µM)
MIC (Streptococcus pneumoniae [34]): 0.125 µg/mL (≈ 0.418 µM)
MIC (Streptococcus pneumoniae [35]): 0.25 µg/mL (≈ 0.835 µM)
MIC50 (Streptococcus pneumoniae [36]): 0.008 µg/mL (≈ 0.0267 µM)
MIC90 (Streptococcus pneumoniae [36]): 0.008 µg/mL (≈ 0.0267 µM)
MIC (Streptococcus pneumoniae [37]): 0.25 µg/mL (≈ 0.835 µM)
MIC50 (Streptococcus pneumoniae [38]): 0.25 µg/mL (≈ 0.835 µM)
MIC90 (Streptococcus pneumoniae [38]): 0.25 µg/mL (≈ 0.835 µM)
MIC (Streptococcus pneumoniae [39]): 0.03 µg/mL (≈ 0.1 µM)
MIC (Streptococcus pneumoniae [40]): 0.25 µg/mL (≈ 0.835 µM)
MIC (Streptococcus pneumoniae [41]): 0.125 µg/mL (≈ 0.418 µM)
MIC50 (Streptococcus pneumoniae [42]): 0.5 µg/mL (≈ 1.67 µM)
MIC90 (Streptococcus pneumoniae [42]): 0.5 µg/mL (≈ 1.67 µM)
MIC (Streptococcus pneumoniae [43]): 0.25 µg/mL (≈ 0.835 µM)
MIC (Streptococcus pneumoniae [44]): 0.25 µg/mL (≈ 0.835 µM)
MIC (Streptococcus pneumoniae [45]): 0.5 µg/mL (≈ 1.67 µM)
MIC (Streptococcus pneumoniae [46]): 0.125 µg/mL (≈ 0.418 µM)
MIC (Streptococcus pneumoniae [47]): 0.125 µg/mL (≈ 0.418 µM)
